The source of these data is ChEMBL document CHEMBL2057169, “Discovery of novel tricyclic compounds as squalene synthase inhibitors” (Bioorg Med Chem, 2012).

One assay concerns the target T1, Squalene synthase (Rattus norvegicus, UniProt Q02769).
T1 sequence (Q02769 whole entry): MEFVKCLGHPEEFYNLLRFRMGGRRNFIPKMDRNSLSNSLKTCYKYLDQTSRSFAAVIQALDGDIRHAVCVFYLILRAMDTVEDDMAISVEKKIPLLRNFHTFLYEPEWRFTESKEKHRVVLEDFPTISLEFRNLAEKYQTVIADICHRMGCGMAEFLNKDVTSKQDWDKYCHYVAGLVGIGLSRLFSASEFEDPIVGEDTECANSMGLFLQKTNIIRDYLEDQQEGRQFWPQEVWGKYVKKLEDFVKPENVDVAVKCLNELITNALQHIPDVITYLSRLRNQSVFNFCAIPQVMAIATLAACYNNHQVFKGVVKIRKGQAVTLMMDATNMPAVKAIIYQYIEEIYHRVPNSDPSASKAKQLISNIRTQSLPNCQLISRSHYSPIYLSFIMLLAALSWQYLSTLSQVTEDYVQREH
As to the kind of experiment: Inhibition of squalene synthase in rat hepatic cells. It counts as cell-based.

In a further assay the test system is Hepatocyte. As to the kind of experiment: Inhibition of cholesterol synthesis in rat hepatocytes assessed as formation of cholesterol using [14C]mevalonolactone as substrate after 1 hr by radioactivity assay. It counts as functional, cell-based. In outline: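 Rat hepatocytes isolated by two-step portal-vein perfusion (EGTA buffer, then 0.05% collagenase). Cells were kept if viability was over 80% by trypan blue and seeded at 10^6 cells/well in DMEM with 10% LPDS. Next day they got 5% LPDS medium with inhibitor at 0–3000 nM for 1 h at 37 °C, then [14C]mevalonolactone for 1 h. Lysates were saponified, [14C]cholesterol corrected by [3H]cholesterol recovery and BCA protein, and % inhibition taken versus 0 nM wells. Triplicate wells; three experiments.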

The subject of another assay is Rattus norvegicus. As to the kind of experiment: Inhibition of cholesterol synthesis in Wistar rat liver assessed as reduction of [14C]-cholesterol level at 3 mg/kg, po administered as single dose measured after 1 hr by liquid scintillation counting. It is filed as functional. In outline:
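Male Wistar rats, 6 weeks old, n = 4-6, dosed orally at 3 mg/kg in 0.5% methylcellulose, with equimolar NaOH or NaHCO3 added; vehicle-only controls. At 1 h, [14C]mevalonic acid (5 µCi/5 ml/kg) was given ip, and rats were killed 1 h later.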

Structures are written as SMILES.

On to `O=C(O)CC1OC(c2cccc3ccccc23)c2cc(Cl)ccc2-n2cccc21` (configuration not stated), for which, at Squalene synthase, the IC50 (usually the point on the concentration scale where inhibition reaches its midpoint) is > 600 nM.
Same read-out and setting: as for `O=C(O)CC1OC(c2cccc(Cl)c2Cl)c2cc(Cl)ccc2-n2cccc21` (configuration not stated), the figure is 52 nM; as for `O=C(O)CC1OC(c2cccc3c2OCCO3)c2cc(Cl)ccc2-n2cccc21` (configuration not stated), 440 nM.
On the same count and under the same terms, as for `COc1cccc([C@@H]2O[C@@H](CC(=O)N3CCC(CC(=O)O)CC3)c3cccn3-c3ccc(Cl)cc32)c1OC`, the figure is > 600 nM.
As to `COc1cccc([C@H]2O[C@H](CC(=O)N3CCC(C(=O)O)CC3)c3cccn3-c3ccc(Cl)cc32)c1OC`, the IC50 in the assay on Hepatocyte came to 170 nM; at Squalene synthase it was 3.4 nM.
The like results for `COc1cccc([C@H]2O[C@H](CC(=O)N3CCC[C@H](C(=O)O)C3)c3cccn3-c3ccc(Cl)cc32)c1OC` were, in that order, 60 nM and 2.3 nM.
For `COc1cccc([C@H]2O[C@H](CC(=O)N3CCN(CC(=O)O)CC3)c3cccn3-c3ccc(Cl)cc32)c1OC`, in that order: 150 nM and 4.3 nM.
The like results for `COc1cccc([C@H]2O[C@H](CC(=O)NCC(=O)O)c3cccn3-c3ccc(Cl)cc32)c1OC` were, in that order, 94 nM and 2.3 nM.
With `COc1cccc([C@H]2O[C@H](CC(=O)NCCC(=O)O)c3cccn3-c3ccc(Cl)cc32)c1OC`, the figures for the half-maximal inhibitory concentration (IC50) in the assay with Hepatocyte and against Squalene synthase were 160 nM and 2.9 nM, respectively.
The like results for `COc1cccc([C@H]2O[C@H](CC(=O)Nc3cccc(C(=O)O)c3)c3cccn3-c3ccc(Cl)cc32)c1OC` were, in that order, 150 nM and 4 nM.
The like results for `COc1cccc([C@H]2O[C@H](CCC(=O)O)c3cccn3-c3ccc(Cl)cc32)c1OC` were, in that order, > 1000 nM and 3.1 nM.
Take `COc1cccc([C@H]2O[C@H](CCC(=O)N3CCC(CC(=O)O)CC3)c3cccn3-c3ccc(Cl)cc32)c1OC`: in the assay with Rattus norvegicus, the inhibition in vivo (commonly the relative decrease from the control value, in per cent) at 3 mg/kg came to 35%. Moreover, the IC50 with Hepatocyte is 93 nM; against Squalene synthase, 2.4 nM.
Consider `COc1cccc([C@H]2O[C@H](CCC(=O)N3CC(C(=O)O)C3)c3cccn3-c3ccc(Cl)cc32)c1OC`, for which the inhibition in vivo at 3 mg/kg in the assay on Rattus norvegicus worked out at 31%. The IC50 amounted to 23 nM in the assay with Hepatocyte and 2.2 nM on Squalene synthase.
As to `COc1cccc([C@H]2O[C@H](CCC(=O)N3CC(CC(=O)O)C3)c3cccn3-c3ccc(Cl)cc32)c1OC`, the inhibition in vivo at 3 mg/kg in the assay with Rattus norvegicus worked out at 41%. The figures for the IC50 in the assay with Hepatocyte and at Squalene synthase were 36 nM and 7 nM, respectively.
As for `COc1cccc([C@H]2O[C@H](CCC(=O)N3CCC(OCC(=O)O)CC3)c3cccn3-c3ccc(Cl)cc32)c1OC`, in the assay with Rattus norvegicus, the inhibition in vivo at 3 mg/kg was 18%. The results for the IC50 in the assay on Hepatocyte and against Squalene synthase were 7.2 nM and 0.8 nM, respectively.
The like results for `COc1cccc([C@H]2O[C@H](CCC(=O)N3CCC(OCCC(=O)O)CC3)c3cccn3-c3ccc(Cl)cc32)c1OC` were, in that order, 23%, 35 nM and 1.4 nM.
On to `COc1cccc([C@H]2O[C@H](CCC(=O)N3CCC(COCC(=O)O)CC3)c3cccn3-c3ccc(Cl)cc32)c1OC`, for which, in the assay on Rattus norvegicus, the inhibition in vivo at 3 mg/kg amounted to 7%. In addition, the figures for the IC50 in the assay with Hepatocyte and on Squalene synthase were 10 nM and 0.9 nM, respectively.
For the compound `COc1cccc([C@H]2O[C@H](CCC(=O)N3CCOC(C(=O)O)C3)c3cccn3-c3ccc(Cl)cc32)c1OC` (some centres not stated), in the assay on Rattus norvegicus, the inhibition in vivo at 3 mg/kg stood at 13%. Also, the IC50 in the assay with Hepatocyte is 9.7 nM; at Squalene synthase it was 1.6 nM.
The like results for `COc1cccc([C@H]2O[C@H](CCC(=O)N3CCN(CC(=O)O)C(=O)C3)c3cccn3-c3ccc(Cl)cc32)c1OC` were, in that order, 1%, 11 nM and 2.2 nM.
In the case of `COc1cccc([C@H]2O[C@H](CCn3cc(C(=O)O)nn3)c3cccn3-c3ccc(Cl)cc32)c1OC`, the inhibition in vivo at 3 mg/kg in the assay with Rattus norvegicus stood at 44%. Moreover, the IC50 turned out to be 25 nM with Hepatocyte and 0.59 nM against Squalene synthase.
The like results for `COc1cccc([C@H]2O[C@H](CCn3nncc3CC(=O)O)c3cccn3-c3ccc(Cl)cc32)c1OC` were, in that order, 50%, 41 nM and 0.81 nM.
Consider `COc1cccc([C@H]2O[C@H](CCn3cc(COCC(=O)O)nn3)c3cccn3-c3ccc(Cl)cc32)c1OC`, for which, in the assay on Rattus norvegicus, the inhibition in vivo at 3 mg/kg stood at 18%. For the same compound, the results for the IC50 in the assay on Hepatocyte and on Squalene synthase were 19 nM and 0.68 nM, respectively.
In the case of `COc1cccc([C@H]2O[C@H](CCn3cc(COC(C)(C)C(=O)O)nn3)c3cccn3-c3ccc(Cl)cc32)c1OC`, the inhibition in vivo at 3 mg/kg in the assay on Rattus norvegicus turned out to be 36%. In addition, the figures for the IC50 in the assay on Hepatocyte and against Squalene synthase were 7.3 nM and 0.69 nM, respectively.
The like results for `CCC(CC)(OCc1cn(CC[C@H]2O[C@H](c3cccc(OC)c3OC)c3cc(Cl)ccc3-n3cccc32)nn1)C(=O)O` were, in that order, 45%, 14 nM and 1.7 nM.
For the compound `COc1cccc([C@H]2O[C@H](CCn3nccc3CC(=O)O)c3cccn3-c3ccc(Cl)cc32)c1OC`, in the assay on Rattus norvegicus, the inhibition in vivo at 3 mg/kg stood at 5%. Also, the half-inhibitory concentration (IC50) is 210 nM with Hepatocyte and 1.6 nM at Squalene synthase.
The like results for `COc1cccc([C@H]2O[C@H](CCn3cc(C(=O)O)cn3)c3cccn3-c3ccc(Cl)cc32)c1OC` were, in that order, 56%, 54 nM and 2.1 nM.
Take `COc1cccc([C@H]2O[C@H](CCn3cc(CC(=O)O)cn3)c3cccn3-c3ccc(Cl)cc32)c1OC`: in the assay on Rattus norvegicus, the inhibition in vivo at 3 mg/kg was found to be 34%. For the same compound, the IC50 with Hepatocyte amounted to 62 nM; on Squalene synthase, 3.1 nM.
The like results for `COc1cccc([C@H]2O[C@H](CCn3nnc(C(=O)O)n3)c3cccn3-c3ccc(Cl)cc32)c1OC` were, in that order, 38%, 18 nM and 0.89 nM.
As to `COc1cccc([C@H]2O[C@H](CCn3nnnc3CC(=O)O)c3cccn3-c3ccc(Cl)cc32)c1OC`, the IC50 in the assay on Hepatocyte was 130 nM; against Squalene synthase it was 1.1 nM.
With `COc1cccc([C@H]2O[C@H](CCn3nnc(CCC(=O)O)n3)c3cccn3-c3ccc(Cl)cc32)c1OC`, in the assay on Rattus norvegicus, the inhibition in vivo at 3 mg/kg is 64%. The half-maximal inhibitory concentration (IC50) in the assay on Hepatocyte worked out at 70 nM; at Squalene synthase, 0.85 nM.
The like results for `COc1cccc([C@H]2O[C@H](CCn3nnc(C(C)(C)C(=O)O)n3)c3cccn3-c3ccc(Cl)cc32)c1OC` were, in that order, 44%, 58 nM and 1.1 nM.
In turn, `COC(=O)CC1OC(c2cccc(OC)c2OC)c2cc(Cl)ccc2-n2cccc21` (racemic) showed an IC50 against Squalene synthase of 220 nM.
Consider `COc1cccc(C2OC(CC(=O)O)c3cccn3-c3ccc(Cl)cc32)c1OC` (racemic), for which the half-inhibitory concentration (IC50) in the assay on Hepatocyte stood at 250 nM; at Squalene synthase it was 3.3 nM.
Consider `COc1cccc(C2OC(CC(=O)N3CCC(CC(=O)O)CC3)c3cccn3-c3ccc(Cl)cc32)c1OC` (racemic), for which the IC50 in the assay on Hepatocyte amounted to 63 nM; against Squalene synthase, 2.7 nM.
As to `COc1cccc(C2OC(CC(=O)O)c3ccc(Cl)n3-c3ccc(Cl)cc32)c1OC` (racemic), the results for the IC50 with Hepatocyte and against Squalene synthase were 560 nM and 1.6 nM, respectively.
At Squalene synthase, `COc1cccc(C2OC(CC(=O)O)c3ccc(CN(C)C)n3-c3ccc(Cl)cc32)c1OC` (racemic) displayed an IC50 of 540 nM.
For `COc1cccc(C2OC(CC(=O)O)c3ccc(CN4CCOCC4)n3-c3ccc(Cl)cc32)c1OC` (racemic), the IC50 in the assay with Hepatocyte amounted to 160 nM; against Squalene synthase it was 7.6 nM.
